# Results taken from ChEMBL document CHEMBL3739273, “Synthesis, biological activity evaluation and molecular docking studies of novel coumarin substituted thiazolyl-3-aryl-pyrazole-4-carbaldehydes” (Bioorg Med Chem Lett, 2015).
# Active and inactive are the calls of the source. The rule behind the calls is not given here.
# Tested on: Bacillus cereus
# Experiment: Bactericidal activity against Bacillus cereus ATCC 14579 after 24 hrs
# Format: functional
# Conditions: ATCC 14579, 24 h, read-out: MBC99.9
# How it was run: (§1)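 MBC determined by a standard MBC protocol alongside the MIC, with values in µg/mL. Gentamycin sulfate and ampicillin were the references.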
row,Structure (SMILES),MBC [µg/mL]
1,O=Cc1cn(-c2nc(-c3cc4cc(Cl)ccc4oc3=O)cs2)nc1-c1ccc(Cl)cc1,165
2,Cc1ccc(-c2nn(-c3nc(-c4cc5cc(Br)ccc5oc4=O)cs3)cc2C=O)cc1,250

# Tested on: Klebsiella pneumoniae
# Experiment: Antibacterial activity against Klebsiella pneumoniae ATCC 43816 assessed as growth inhibition at 100 ug/ml after 24 hrs by agar well diffusion method
# Format: functional
# Conditions: not given
# How it was run: (§2)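 Agar well diffusion. Compounds were tested at 10, 20, 100, 200 and 300 µg/mL, and the zone of inhibition was measured in mm. Gentamycin sulfate was the reference drug.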
row,Structure (SMILES),growth inhibition (GI)
1,O=Cc1cn(-c2nc(-c3cc4cc(Cl)ccc4oc3=O)cs2)nc1-c1ccc(Cl)cc1,Active
2,Cc1ccc(-c2nn(-c3nc(-c4cc5cc(Br)ccc5oc4=O)cs3)cc2C=O)cc1,Active

# Tested on: HeLa
# Experiment: Anticancer activity against human HeLa cells assessed as cell viability at 10 uM after 48 hrs by MTT assay
# Format: functional, cell-based
# Conditions: not given
row,Structure (SMILES),growth inhibition (GI)
1,O=Cc1cn(-c2nc(-c3cc4cc(Cl)ccc4oc3=O)cs2)nc1-c1ccc(Cl)cc1,Active

# Tested on: MCF7
# Experiment: Anticancer activity against human MCF7 cells assessed as cell viability after 48 hrs by MTT assay
# Format: functional, cell-based
# Conditions: MCF7, 48 h
# How it was run: (§3)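 MTT cytotoxicity assay in human DU-145 prostate, MCF-7 breast and HeLa cervical cancer cell lines. Doxorubicin was the reference drug.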
row,Structure (SMILES),IC50 [µM]
1,O=Cc1cn(-c2nc(-c3cc4cc(Cl)ccc4oc3=O)cs2)nc1-c1ccc(Cl)cc1,18.7
2,Cc1ccc(-c2nn(-c3nc(-c4cc5cc(Br)ccc5oc4=O)cs3)cc2C=O)cc1,35.2

# Tested on: Proteus vulgaris
# Experiment: Antibacterial activity against Proteus vulgaris ATCC 13315 assessed as growth inhibition at 100 ug/ml after 24 hrs by agar well diffusion method
# Format: functional
# Conditions: not given
# How it was run: as §2
row,Structure (SMILES),growth inhibition (GI)
1,O=Cc1cn(-c2nc(-c3cc4cc(Cl)ccc4oc3=O)cs2)nc1-c1ccc(Cl)cc1,Active
2,Cc1ccc(-c2nn(-c3nc(-c4cc5cc(Br)ccc5oc4=O)cs3)cc2C=O)cc1,Active

# Tested on: not listed separately
# Experiment: n-Octanol-phosphate buffer partition coefficient, log P of the compound at pH 7.4 after 30 mins by shake flask method
# Format: physicochemical
# Conditions: not given
# How it was run: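 Shake-flask partition between n-octanol and 50 mM phosphate buffer, pH 7.4. P calculated and expressed as logP.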
row,Structure (SMILES),logD at 0.5 h
1,O=Cc1cn(-c2nc(-c3cc4cc(Cl)ccc4oc3=O)cs2)nc1-c1ccc(Cl)cc1,3.06

# Tested on: Staphylococcus aureus
# Experiment: Antibacterial activity against methicillin-resistant Staphylococcus aureus NCTC 13616 after 24 hrs by microtiter plate method
# Format: functional
# Conditions: NCTC 13616, 24 h
row,Structure (SMILES),MIC [µg/mL]
1,O=Cc1cn(-c2nc(-c3cc4cc(Cl)ccc4oc3=O)cs2)nc1-c1ccc(Cl)cc1,134
2,Cc1ccc(-c2nn(-c3nc(-c4cc5cc(Br)ccc5oc4=O)cs3)cc2C=O)cc1,138

# Tested on: Staphylococcus aureus
# Experiment: Antibacterial activity against methicillin-resistant Staphylococcus aureus NCTC 13616 assessed as growth inhibition at 100 ug/ml after 24 hrs by agar well diffusion method
# Format: functional, organism-based
# Conditions: not given
# How it was run: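 Agar well diffusion assay with compounds applied to wells at several concentrations, including the 100 level reported here. The zone of inhibition was measured in mm. Gentamycin sulfate was the standard drug.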
row,Structure (SMILES),growth inhibition (GI)
1,O=Cc1cn(-c2nc(-c3cc4cc(Cl)ccc4oc3=O)cs2)nc1-c1ccc(Cl)cc1,Active
2,Cc1ccc(-c2nn(-c3nc(-c4cc5cc(Br)ccc5oc4=O)cs3)cc2C=O)cc1,Active

# Tested on: Proteus vulgaris
# Experiment: Bactericidal activity against Proteus vulgaris ATCC 13315 after 24 hrs
# Format: functional
# Conditions: ATCC 13315, 24 h, read-out: MBC99.9
# How it was run: as §1
row,Structure (SMILES),MBC [µg/mL]
1,O=Cc1cn(-c2nc(-c3cc4cc(Cl)ccc4oc3=O)cs2)nc1-c1ccc(Cl)cc1,260
2,Cc1ccc(-c2nn(-c3nc(-c4cc5cc(Br)ccc5oc4=O)cs3)cc2C=O)cc1,240

# Tested on: Klebsiella pneumoniae
# Experiment: Bactericidal activity against Klebsiella pneumoniae ATCC 43816 after 24 hrs
# Format: functional
# Conditions: ATCC 43816, 24 h, read-out: MBC99.9
# How it was run: as §1
row,Structure (SMILES),MBC [µg/mL]
1,O=Cc1cn(-c2nc(-c3cc4cc(Cl)ccc4oc3=O)cs2)nc1-c1ccc(Cl)cc1,240
2,Cc1ccc(-c2nn(-c3nc(-c4cc5cc(Br)ccc5oc4=O)cs3)cc2C=O)cc1,250

# Tested on: HeLa
# Experiment: Anticancer activity against human HeLa cells assessed as cell viability after 48 hrs by MTT assay
# Format: functional, cell-based
# Conditions: not given
# How it was run: as §3
row,Structure (SMILES),IC50 [µM]
1,O=Cc1cn(-c2nc(-c3cc4cc(Cl)ccc4oc3=O)cs2)nc1-c1ccc(Cl)cc1,9.51
2,Cc1ccc(-c2nn(-c3nc(-c4cc5cc(Br)ccc5oc4=O)cs3)cc2C=O)cc1,14.1

# Tested on: Bacillus spizizenii
# Experiment: Antibacterial activity against Bacillus subtilis ATCC 6633 after 24 hrs by microtiter plate method
# Format: functional
# Conditions: ATCC 6633, 24 h
# How it was run: (§4)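 Test concentrations reported in µg/mL. Gentamycin sulfate and ampicillin were the reference drugs.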
row,Structure (SMILES),MIC [µg/mL]
1,O=Cc1cn(-c2nc(-c3cc4cc(Cl)ccc4oc3=O)cs2)nc1-c1ccc(Cl)cc1,112
2,Cc1ccc(-c2nn(-c3nc(-c4cc5cc(Br)ccc5oc4=O)cs3)cc2C=O)cc1,125

# Tested on: Bacillus spizizenii
# Experiment: Bactericidal activity against Bacillus subtilis ATCC 6633 after 24 hrs
# Format: functional
# Conditions: ATCC 6633, 24 h, read-out: MBC99.9
# How it was run: as §1
row,Structure (SMILES),MBC [µg/mL]
1,O=Cc1cn(-c2nc(-c3cc4cc(Cl)ccc4oc3=O)cs2)nc1-c1ccc(Cl)cc1,165
2,Cc1ccc(-c2nn(-c3nc(-c4cc5cc(Br)ccc5oc4=O)cs3)cc2C=O)cc1,250

# Tested on: Klebsiella pneumoniae
# Experiment: Antibacterial activity against Klebsiella pneumoniae ATCC 43816 after 24 hrs by microtiter plate method
# Format: functional
# Conditions: ATCC 43816, 24 h
# How it was run: as §4
row,Structure (SMILES),MIC [µg/mL]
1,O=Cc1cn(-c2nc(-c3cc4cc(Cl)ccc4oc3=O)cs2)nc1-c1ccc(Cl)cc1,117
2,Cc1ccc(-c2nn(-c3nc(-c4cc5cc(Br)ccc5oc4=O)cs3)cc2C=O)cc1,124

# Tested on: Escherichia coli
# Experiment: Antibacterial activity against Escherichia coli ATCC 8739 after 24 hrs by microtiter plate method
# Format: functional
# Conditions: ATCC 8739, 24 h
# How it was run: as §4
row,Structure (SMILES),MIC [µg/mL]
1,O=Cc1cn(-c2nc(-c3cc4cc(Cl)ccc4oc3=O)cs2)nc1-c1ccc(Cl)cc1,126
2,Cc1ccc(-c2nn(-c3nc(-c4cc5cc(Br)ccc5oc4=O)cs3)cc2C=O)cc1,135

# Tested on: Escherichia coli
# Experiment: Antibacterial activity against Escherichia coli ATCC 8739 assessed as growth inhibition at 100 ug/ml after 24 hrs by agar well diffusion method
# Format: functional
# Conditions: not given
# How it was run: as §2
row,Structure (SMILES),growth inhibition (GI)
1,O=Cc1cn(-c2nc(-c3cc4cc(Cl)ccc4oc3=O)cs2)nc1-c1ccc(Cl)cc1,Active
2,Cc1ccc(-c2nn(-c3nc(-c4cc5cc(Br)ccc5oc4=O)cs3)cc2C=O)cc1,Active

# Tested on: Bacillus spizizenii
# Experiment: Antibacterial activity against Bacillus subtilis ATCC 6633 assessed as growth inhibition at 100 ug/ml after 24 hrs by agar well diffusion method
# Format: functional, organism-based
# Conditions: not given
# How it was run: as §2
row,Structure (SMILES),growth inhibition (GI)
1,O=Cc1cn(-c2nc(-c3cc4cc(Cl)ccc4oc3=O)cs2)nc1-c1ccc(Cl)cc1,Active
2,Cc1ccc(-c2nn(-c3nc(-c4cc5cc(Br)ccc5oc4=O)cs3)cc2C=O)cc1,Active

# Tested on: Proteus vulgaris
# Experiment: Antibacterial activity against Proteus vulgaris ATCC 13315 after 24 hrs by microtiter plate method
# Format: functional
# Conditions: ATCC 13315, 24 h
# How it was run: as §4
row,Structure (SMILES),MIC [µg/mL]
1,O=Cc1cn(-c2nc(-c3cc4cc(Cl)ccc4oc3=O)cs2)nc1-c1ccc(Cl)cc1,131
2,Cc1ccc(-c2nn(-c3nc(-c4cc5cc(Br)ccc5oc4=O)cs3)cc2C=O)cc1,122

# Tested on: Escherichia coli
# Experiment: Bactericidal activity against Escherichia coli ATCC 8739 after 24 hrs
# Format: functional
# Conditions: ATCC 8739, 24 h, read-out: MBC99.9
# How it was run: as §1
row,Structure (SMILES),MBC [µg/mL]
1,O=Cc1cn(-c2nc(-c3cc4cc(Cl)ccc4oc3=O)cs2)nc1-c1ccc(Cl)cc1,250
2,Cc1ccc(-c2nn(-c3nc(-c4cc5cc(Br)ccc5oc4=O)cs3)cc2C=O)cc1,270

# Tested on: not listed separately
# Experiment: Anticancer activity against human DU145 cells assessed as cell viability after 48 hrs by MTT assay
# Format: functional, cell-based
# Conditions: DU-145, 48 h
# How it was run: as §3
row,Structure (SMILES),IC50 [µM]
1,O=Cc1cn(-c2nc(-c3cc4cc(Cl)ccc4oc3=O)cs2)nc1-c1ccc(Cl)cc1,14.9
2,Cc1ccc(-c2nn(-c3nc(-c4cc5cc(Br)ccc5oc4=O)cs3)cc2C=O)cc1,20.9

# Tested on: Bacillus cereus
# Experiment: Antibacterial activity against Bacillus cereus ATCC 14579 assessed as growth inhibition at 100 ug/ml after 24 hrs by agar well diffusion method
# Format: functional
# Conditions: not given
# How it was run: as §2
row,Structure (SMILES),growth inhibition (GI)
1,O=Cc1cn(-c2nc(-c3cc4cc(Cl)ccc4oc3=O)cs2)nc1-c1ccc(Cl)cc1,Active
2,Cc1ccc(-c2nn(-c3nc(-c4cc5cc(Br)ccc5oc4=O)cs3)cc2C=O)cc1,Active

# Tested on: Bacillus cereus
# Experiment: Antibacterial activity against Bacillus cereus ATCC 14579 after 24 hrs by microtiter plate method
# Format: functional
# Conditions: ATCC 14579, 24 h
# How it was run: as §4
row,Structure (SMILES),MIC [µg/mL]
1,O=Cc1cn(-c2nc(-c3cc4cc(Cl)ccc4oc3=O)cs2)nc1-c1ccc(Cl)cc1,111
2,Cc1ccc(-c2nn(-c3nc(-c4cc5cc(Br)ccc5oc4=O)cs3)cc2C=O)cc1,126

# Molecular target: T1, Cytochrome P450 2A6 (Homo sapiens, UniProt P11509)
# T1 sequence (P11509 whole entry): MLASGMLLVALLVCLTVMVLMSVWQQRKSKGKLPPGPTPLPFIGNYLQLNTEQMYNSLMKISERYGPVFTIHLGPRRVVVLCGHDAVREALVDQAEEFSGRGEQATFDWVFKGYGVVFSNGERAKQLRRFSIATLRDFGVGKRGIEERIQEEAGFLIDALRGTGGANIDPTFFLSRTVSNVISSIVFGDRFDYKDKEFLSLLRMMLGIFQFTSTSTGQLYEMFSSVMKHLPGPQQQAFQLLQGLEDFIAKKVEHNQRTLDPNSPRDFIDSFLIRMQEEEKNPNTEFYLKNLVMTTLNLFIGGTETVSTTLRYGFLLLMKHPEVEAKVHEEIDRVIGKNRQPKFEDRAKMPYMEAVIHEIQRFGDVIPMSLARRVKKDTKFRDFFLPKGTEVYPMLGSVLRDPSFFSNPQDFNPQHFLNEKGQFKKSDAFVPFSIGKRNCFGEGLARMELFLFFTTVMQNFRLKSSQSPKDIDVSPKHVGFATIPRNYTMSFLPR
# Experiment: Inhibition of human microsomal CYP2A6
# Format: ADME
# Conditions: not given
row,Structure (SMILES),Ki [µM]
1,O=Cc1cn(-c2nc(-c3cc4cc(Cl)ccc4oc3=O)cs2)nc1-c1ccc(Cl)cc1,0.0166
2,Cc1ccc(-c2nn(-c3nc(-c4cc5cc(Br)ccc5oc4=O)cs3)cc2C=O)cc1,0.00154

# Tested on: Staphylococcus aureus
# Experiment: Bactericidal activity against methicillin-resistant Staphylococcus aureus NCTC 13616 after 24 hrs
# Format: functional
# Conditions: NCTC 13616, 24 h, read-out: MBC99.9
# How it was run: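 MBC determined by a standard MBC protocol run alongside the MIC determination. Gentamycin sulfate and ampicillin served as reference drugs.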
row,Structure (SMILES),MBC [µg/mL]
1,O=Cc1cn(-c2nc(-c3cc4cc(Cl)ccc4oc3=O)cs2)nc1-c1ccc(Cl)cc1,265
2,Cc1ccc(-c2nn(-c3nc(-c4cc5cc(Br)ccc5oc4=O)cs3)cc2C=O)cc1,275
